Values after ≈ are worked out from the molar mass of the structure shown.
Tested on: not listed separately
Test: Plasma protein binding in CD-1 mouse
Format: ADME, cell-free
Settings: read-out: PPB (converted)

Row | Compound | fraction unbound
1 | CCCS(=O)(=O)Nc1ccc(F)c(C(=O)Nc2cnc3[nH]cc(Br)c3c2)c1F | 0.006
2 | CCCS(=O)(=O)Nc1ccc(Cl)c(C(=O)Nc2cnc3[nH]ncc3c2)c1F | 0.029
3 | CCCS(=O)(=O)Nc1ccc(F)c(C(=O)Nc2cnc3[nH]ncc3c2)c1F | 0.129
4 | CCCS(=O)(=O)Nc1ccc(F)c(C(=O)Nc2cnc3[nH]ccc3c2)c1F | 0.021

Tested on: not listed separately
Test: Clearance in CD-1 mouse
Format: ADME, organism-based
Settings: in vivo
Summary of the method: (§1)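 Some compounds were also given intravenously to mice. Clearance is reported in mL/min/kg and volume of distribution in L/kg.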

Row | Compound | clearance
5 | CCCS(=O)(=O)Nc1ccc(F)c(C(=O)Nc2cnc3[nH]cc(Br)c3c2)c1F | 7.2 mL/min/kg
6 | CCCS(=O)(=O)Nc1ccc(Cl)c(C(=O)Nc2cnc3[nH]ncc3c2)c1F | 2.3 mL/min/kg
7 | CCCS(=O)(=O)Nc1ccc(F)c(C(=O)Nc2cnc3[nH]ncc3c2)c1F | 15 mL/min/kg
8 | CCCS(=O)(=O)Nc1ccc(F)c(C(=O)Nc2cnc3[nH]ccc3c2)c1F | 1.9 mL/min/kg

Tested on: not listed separately
Test: AUC in CD-1 mouse at 30 mg/kg, po
Format: ADME, organism-based
Design: dose 30 mg/kg, route oral
Settings: plasma
Summary of the method: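 Single oral dose given to mice as a solution in 40% PEG400/10% ethanol/50% water, at 30 mg/kg or 100 mg/kg. Exposure is reported as AUC in μg h/mL.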

Row | Compound | AUC
9 | CCCS(=O)(=O)Nc1ccc(F)c(C(=O)Nc2cnc3[nH]cc(Br)c3c2)c1F | 49000 ng·h/mL
10 | CCCS(=O)(=O)Nc1ccc(Cl)c(C(=O)Nc2cnc3[nH]ncc3c2)c1F | 147000 ng·h/mL
11 | CCCS(=O)(=O)Nc1ccc(F)c(C(=O)Nc2cnc3[nH]ncc3c2)c1F | 40000 ng·h/mL
12 | CCCS(=O)(=O)Nc1ccc(F)c(C(=O)Nc2cnc3[nH]ccc3c2)c1F | 200000 ng·h/mL

Tested on: not listed separately
Test: Volume of distribution in CD-1 mouse
Format: ADME, organism-based
Settings: in vivo
Summary of the method: as §1

Row | Compound | Vd
13 | CCCS(=O)(=O)Nc1ccc(F)c(C(=O)Nc2cnc3[nH]cc(Br)c3c2)c1F | 0.24 L/kg
14 | CCCS(=O)(=O)Nc1ccc(Cl)c(C(=O)Nc2cnc3[nH]ncc3c2)c1F | 0.17 L/kg
15 | CCCS(=O)(=O)Nc1ccc(F)c(C(=O)Nc2cnc3[nH]ncc3c2)c1F | 0.68 L/kg
16 | CCCS(=O)(=O)Nc1ccc(F)c(C(=O)Nc2cnc3[nH]ccc3c2)c1F | 0.2 L/kg

Tested on: not listed separately
Test: Aqueous solubility of the compound in phosphate buffer at pH 6.5 after 24 hrs by HPLC analysis
Format: physicochemical
Settings: not given

Row | Compound | solubility at 24 h
17 | CCCS(=O)(=O)Nc1ccc(F)c(C(=O)Nc2cnc3[nH]cc(Br)c3c2)c1F | < 1 µg/mL
18 | CCCS(=O)(=O)Nc1ccc(Cl)c(C(=O)Nc2cnc3[nH]ncc3c2)c1F | 15 µg/mL (≈ 36.4 µM)
19 | CCCS(=O)(=O)Nc1ccc(F)c(C(=O)Nc2cnc3[nH]ncc3c2)c1F | 80 µg/mL (≈ 202 µM)
20 | CCCS(=O)(=O)Nc1ccc(F)c(C(=O)Nc2cnc3[nH]ccc3c2)c1F | 1 µg/mL (≈ 2.54 µM)

Tested on: not listed separately
Test: Oral bioavailability in CD-1 mouse at 30 mg/kg as a solution in 40% PEG400/10%ethanol/50% water
Format: ADME, organism-based
Settings: in vivo

Row | Compound | bioavailability
21 | CCCS(=O)(=O)Nc1ccc(F)c(C(=O)Nc2cnc3[nH]cc(Br)c3c2)c1F | 71%
22 | CCCS(=O)(=O)Nc1ccc(Cl)c(C(=O)Nc2cnc3[nH]ncc3c2)c1F | 67%
23 | CCCS(=O)(=O)Nc1ccc(F)c(C(=O)Nc2cnc3[nH]ncc3c2)c1F | 100%
24 | CCCS(=O)(=O)Nc1ccc(F)c(C(=O)Nc2cnc3[nH]ccc3c2)c1F | 76%

Target: T1, Serine/threonine-protein kinase B-raf (Homo sapiens, UniProt P15056, V600E)
Test: Inhibition of B-Raf V600E mutant-mediated Erk phosphorylation in human A375 cells after 1 hr by fluorescence analysis
Format: cell-based, A-375
Settings: not given
Summary of the method: (§2)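 Cells were not stimulated, and inhibition was read against their basal ERK phosphorylation. This was the mechanistic cellular assay, run in both Malme-3M and A375 lines.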

T1 sequence (P15056 2-766 V600E limits assumed): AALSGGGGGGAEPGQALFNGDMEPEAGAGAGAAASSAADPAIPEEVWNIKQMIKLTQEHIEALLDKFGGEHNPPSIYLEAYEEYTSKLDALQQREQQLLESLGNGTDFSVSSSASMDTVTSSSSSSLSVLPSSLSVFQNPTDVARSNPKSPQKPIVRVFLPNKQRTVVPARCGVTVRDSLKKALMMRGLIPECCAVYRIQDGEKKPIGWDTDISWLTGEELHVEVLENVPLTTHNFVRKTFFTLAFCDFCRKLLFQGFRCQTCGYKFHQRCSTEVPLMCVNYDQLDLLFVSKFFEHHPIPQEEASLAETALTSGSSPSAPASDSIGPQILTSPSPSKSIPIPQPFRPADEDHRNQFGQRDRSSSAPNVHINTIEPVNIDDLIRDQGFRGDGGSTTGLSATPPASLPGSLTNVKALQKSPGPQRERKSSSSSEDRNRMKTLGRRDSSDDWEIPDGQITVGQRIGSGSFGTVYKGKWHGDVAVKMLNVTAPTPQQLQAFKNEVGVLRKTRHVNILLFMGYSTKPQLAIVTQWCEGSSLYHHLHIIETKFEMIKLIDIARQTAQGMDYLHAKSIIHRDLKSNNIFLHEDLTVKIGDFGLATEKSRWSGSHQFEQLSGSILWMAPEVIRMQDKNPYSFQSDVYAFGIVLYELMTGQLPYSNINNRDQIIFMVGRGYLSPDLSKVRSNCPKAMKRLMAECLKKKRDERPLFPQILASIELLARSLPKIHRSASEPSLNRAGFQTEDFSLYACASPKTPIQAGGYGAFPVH

Row | Compound | IC50
25 | CCCS(=O)(=O)Nc1ccc(F)c(C(=O)Nc2cnc3[nH]cc(Br)c3c2)c1F | 190 nM
26 | CCCS(=O)(=O)Nc1ccc(Cl)c(C(=O)Nc2cnc3[nH]ncc3c2)c1F | 560 nM
27 | CCCS(=O)(=O)Nc1ccc(F)c(C(=O)Nc2cnc3[nH]ncc3c2)c1F | 430 nM
28 | CCCS(=O)(=O)Nc1ccc(F)c(C(=O)Nc2cnc3[nH]ccc3c2)c1F | 290 nM

Target: T1, Serine/threonine-protein kinase B-raf
Test: Inhibition of B-Raf V600E mutant-mediated Erk phosphorylation in human MALME-3M cells after 1 hr by fluorescence analysis
Format: cell-based
Settings: not given
Summary of the method: as §2

Row | Compound | IC50
29 | CCCS(=O)(=O)Nc1ccc(F)c(C(=O)Nc2cnc3[nH]cc(Br)c3c2)c1F | 39 nM
30 | CCCS(=O)(=O)Nc1ccc(Cl)c(C(=O)Nc2cnc3[nH]ncc3c2)c1F | 56 nM
31 | CCCS(=O)(=O)Nc1ccc(F)c(C(=O)Nc2cnc3[nH]ncc3c2)c1F | 62 nM
32 | CCCS(=O)(=O)Nc1ccc(F)c(C(=O)Nc2cnc3[nH]ccc3c2)c1F | 94 nM

Tested on: not listed separately
Test: Aqueous solubility of the compound in phosphate buffer at pH 7.4 after 24 hrs by HPLC analysis
Format: physicochemical
Settings: not given

Row | Compound | solubility at 24 h
33 | CCCS(=O)(=O)Nc1ccc(F)c(C(=O)Nc2cnc3[nH]cc(Br)c3c2)c1F | < 1 µg/mL
34 | CCCS(=O)(=O)Nc1ccc(Cl)c(C(=O)Nc2cnc3[nH]ncc3c2)c1F | 48 µg/mL (≈ 117 µM)
35 | CCCS(=O)(=O)Nc1ccc(F)c(C(=O)Nc2cnc3[nH]ncc3c2)c1F | 150 µg/mL (≈ 379 µM)
36 | CCCS(=O)(=O)Nc1ccc(F)c(C(=O)Nc2cnc3[nH]ccc3c2)c1F | 4 µg/mL (≈ 10.1 µM)

Target: T1, Serine/threonine-protein kinase B-raf
Test: Inhibition of full length human B-Raf V600E mutant expressed in baculovirus infected insect cells assessed as [gamma-33P]incorporation into MEK after 60 mins by scintillation counting
Settings: not given

Row | Compound | IC50
37 | CCCS(=O)(=O)Nc1ccc(F)c(C(=O)Nc2cnc3[nH]cc(Br)c3c2)c1F | 3.4 nM
38 | CCCS(=O)(=O)Nc1ccc(Cl)c(C(=O)Nc2cnc3[nH]ncc3c2)c1F | 6.3 nM
39 | CCCS(=O)(=O)Nc1ccc(F)c(C(=O)Nc2cnc3[nH]ncc3c2)c1F | 17 nM
40 | CCCS(=O)(=O)Nc1ccc(F)c(C(=O)Nc2cnc3[nH]ccc3c2)c1F | 38 nM
